Data published in ChEMBL document CHEMBL2311264, “Synthesis and anticancer activity of heteroaromatic linked 4β-amido podophyllotoxins as apoptotic inducing agents” (Bioorg Med Chem Lett, 2013).
Calls of active or inactive are those of the source. The rule behind the calls is not given here.

Legend:
HT-29 = assay: Cytotoxicity against human HT-29 cells after 72 hrs by MTT assay; type: functional, cell-based; conditions: HT-29, 72 h
ACHN = assay: Cytotoxicity against human ACHN cells […] by MTT assay; type: functional, cell-based
B16 = assay: Cytotoxicity against mouse B16 cells […] by MTT assay; type: functional, cell-based
A549 [1] = assay: Cytotoxicity against human A549 cells […] by MTT assay; type: functional, cell-based
HeLa = assay: Cytotoxicity against human HeLa cells […] by MTT assay; type: functional, cell-based
A549 [2] = assay: Induction of cell cycle arrest in human A549 cells assessed as G1 phase cells at 1 uM by FACS analysis (reference value: 85.33%); type: functional
A549 [3] = assay: Induction of cell cycle arrest in human A549 cells assessed as G2/M phase cells at 1 uM by FACS analysis (reference value: 9.89%); type: functional
A549 [4] = assay: Induction of cell cycle arrest in human A549 cells assessed as sub G1 phase cells at 1 uM by FACS analysis (reference value: 1.08%); type: functional
A549 [5] = assay: Induction of cell cycle arrest in human A549 cells assessed as S phase cells at 1 uM by FACS analysis (reference value: 3.69%); type: functional
A549 [6] = assay: Induction of apoptosis in human A549 cells assessed as increase in fluorescence at 3 uM after 24 hrs by Hoechst staining method relative to control; type: functional, cell-based
In short: (§1)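 Cells were seeded at 10,000 per coverslip and grown 24 h, then treated 24 h. Vehicle control was 0.001% DMSO; etoposide was the standard. Hoechst at […] with 4% paraformaldehyde was added for 30 min at 37 °C. Random fields were imaged by fluorescence microscopy and apoptotic cells scored manually by cytoplasmic condensation, apoptotic bodies, nuclear fragmentation and relative fluorescence.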

A549 [7] = assay: Induction of apoptosis in human A549 cells assessed as cytoplasmic condensation at 3 uM after 24 hrs by Hoechst staining method; type: functional, cell-based; in short: as §1
A549 [8] = assay: Induction of cell cycle arrest in human A549 cells assessed as sub G1 phase cells at 3 uM by FACS analysis (reference value: 1.08%); type: functional
A549 [9] = assay: Induction of cell cycle arrest in human A549 cells assessed as G1 phase cells at 3 uM by FACS analysis (reference value: 85.33%); type: functional
A549 [10] = assay: Induction of cell cycle arrest in human A549 cells assessed as G2/M phase cells at 3 uM by FACS analysis (reference value: 9.89%); type: functional
A549 [11] = assay: Induction of cell cycle arrest in human A549 cells assessed as S phase cells at 3 uM by FACS analysis (reference value: 3.69%); type: functional
A549 [12] = assay: Induction of apoptosis in human A549 cells assessed as nuclear fragmentation at 3 uM after 24 hrs by Hoechst staining method; type: functional, cell-based; in short: as §1
A549 [13] = assay: Induction of apoptosis in human A549 cells assessed as apoptotic bodies at 3 uM after 24 hrs by Hoechst staining method; type: functional, cell-based; in short: as §1
A549 [14] = assay: Induction of apoptosis in human A549 cells assessed as increase in caspase3 activity at 3 uM after 48 hrs relative to control; type: functional
In short: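 A-549 cells were seeded at 2.5 × 10^6/well and treated 48 h alongside etoposide, then scraped and lysed on ice. Supernatant was mixed with 2X assay buffer and Ac-DEVD-AFC substrate for 1 h. Fluorescence (ex 400, em 505 nm) was read every 5 min, normalized to Bradford protein and expressed as fold over control. Two experiments, each in triplicate.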

A549 [15] = assay: Induction of apoptosis in human A549 cells assessed as DNA fragmentation at 3 uM after 48 hrs by agarose gel electrophoretic analysis; type: functional, cell-based
In short: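 Cells were seeded at 1 × 10^6/well and grown 48 h, then treated 48 h. Cells were pelleted and lysed. Lysate was given SDS and RNase-A at 56 °C for 2 h, then proteinase K at 37 °C for 2 h. DNA was precipitated with ammonium acetate and cold ethanol, washed with 80% ethanol and dissolved in TE. Laddering was read on 2% agarose gel in TE; 50 bp marker.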

SMILES | IC50 (HT-29) [µM] | IC50 (ACHN) [µM] | IC50 (B16) [µM] | IC50 (A549 [1]) [µM] | IC50 (HeLa) [µM] | other results
COc1ccc(-c2cc(C(=O)N[C@@H]3c4cc5c(cc4[C@@H](c4cc(OC)c(OC)c(OC)c4)[C@H]4C(=O)OC[C@@H]43)OCO5)no2)cc1 | 32.1 | 30.3 | 22.5 | 38.1 | 11.2 | 
COc1ccc(-c2cc(C(=O)N[C@@H]3c4cc5c(cc4[C@@H](c4cc(OC)c(OC)c(OC)c4)[C@H]4C(=O)OC[C@@H]43)OCO5)n[nH]2)cc1OC | 36.3 | 31.6 | 45.3 | 39.5 | 25.1 | 
COc1cc([C@@H]2c3cc4c(cc3[C@@H](NC(=O)c3cc(-c5ccc(F)c(F)c5)[nH]n3)[C@H]3COC(=O)[C@H]23)OCO4)cc(OC)c1OC | 10.8 | 32.5 | 25.6 | 15.8 | 14.9 | 
COc1ccc(-c2cc(C(=O)N[C@@H]3c4cc5c(cc4[C@@H](c4cc(OC)c(OC)c(OC)c4)[C@H]4C(=O)OC[C@@H]43)OCO5)no2)cc1OC | 38.4 | 23.1 | 12.7 | 23.1 | 13.3 | 
COc1cc([C@@H]2c3cc4c(cc3[C@H](O)[C@H]3COC(=O)[C@H]23)OCO4)cc(OC)c1OC [PODOFILOX] | 1.02 | 2.3 | 2.5 | 3.6 | 2.8 | Activity (A549 [2]): 78.31%; Activity (A549 [3]): 16.24%; Activity (A549 [4]): 1.83%; Activity (A549 [5]): 3.67%
COc1cc(-c2cc(C(=O)N[C@@H]3c4cc5c(cc4[C@@H](c4cc(OC)c(OC)c(OC)c4)[C@H]4C(=O)OC[C@@H]43)OCO5)no2)cc(OC)c1OC | 25.1 | 34.2 | 23.4 | 19.8 | 18.4 | 
COc1cc([C@@H]2c3cc4c(cc3[C@@H](NC(=O)c3cc(-c5ccc([N+](=O)[O-])cc5)[nH]n3)[C@H]3COC(=O)[C@H]23)OCO4)cc(OC)c1OC | 20.6 | 23.5 |  | 19.4 | 14.6 | 
COc1ccc(-c2cc(C(=O)N[C@@H]3c4cc5c(cc4[C@@H](c4cc(OC)c(OC)c(OC)c4)[C@H]4C(=O)OC[C@@H]43)OCO5)nc3cc(-c4ccccc4)nn23)cc1 | 5.7 | 17.3 | 18.3 | 11.2 | 8.9 | 
COc1ccc(-c2cc(C(=O)N[C@@H]3c4cc5c(cc4[C@@H](c4cc(OC)c(OC)c(OC)c4)[C@H]4C(=O)OC[C@@H]43)OCO5)n[nH]2)cc1 | 8.4 | 11.6 | 9.5 | 5.3 | 9.4 | 
COc1cc(-c2cc(C(=O)N[C@@H]3c4cc5c(cc4[C@@H](c4cc(OC)c(OC)c(OC)c4)[C@H]4C(=O)OC[C@@H]43)OCO5)nc3cc(-c4ccccc4)nn23)cc(OC)c1OC | 9.2 | 13.8 | 12.7 | 9.5 | 13.7 | 
COc1cc(-c2cc(C(=O)N[C@@H]3c4cc5c(cc4[C@@H](c4cc(OC)c(OC)c(OC)c4)[C@H]4C(=O)OC[C@@H]43)OCO5)n[nH]2)cc(OC)c1OC | 16.8 | 27.1 | 18.3 | 15.2 | 11.5 | 
COc1cc([C@@H]2c3cc4c(cc3[C@@H](NC(=O)c3cc(-c5ccc([N+](=O)[O-])cc5)on3)[C@H]3COC(=O)[C@H]23)OCO4)cc(OC)c1OC | 22.6 | 26.4 | 16.8 | 17.9 | 7.5 | 
COc1ccc(-c2cc(C(=O)N[C@@H]3c4cc5c(cc4[C@@H](c4cc(OC)c(OC)c(OC)c4)[C@H]4C(=O)OC[C@@H]43)OCO5)nc3cc(-c4ccccc4)nn23)cc1OC | 14.5 | 19.3 | 10.7 | 17.3 | 14.4 | 
COc1cc([C@@H]2c3cc4c(cc3[C@@H](NC(=O)c3cc(-c5ccc(Cl)c(Cl)c5)on3)[C@H]3COC(=O)[C@H]23)OCO4)cc(OC)c1OC | 11.2 | 16.8 | 22.7 | 31.1 | 12.6 | 
COc1cc([C@@H]2c3cc4c(cc3[C@@H](NC(=O)c3cc(-c5ccc(F)cc5)[nH]n3)[C@H]3COC(=O)[C@H]23)OCO4)cc(OC)c1OC | 26.3 | 18.3 | 26.1 | 21.2 | 15.2 | 
COc1cc([C@@H]2c3cc4c(cc3[C@@H](NC(=O)c3cc(-c5ccc([N+](=O)[O-])cc5)n5nc(-c6ccccc6)cc5n3)[C@H]3COC(=O)[C@H]23)OCO4)cc(OC)c1OC | 10.9 | 17.7 | 18.4 | 10.6 | 12.1 | 
COc1cc([C@@H]2c3cc4c(cc3[C@@H](NC(=O)c3cc(-c5ccc(F)c(F)c5)on3)[C@H]3COC(=O)[C@H]23)OCO4)cc(OC)c1OC | 14.1 | 16.4 | 27.5 | 12.7 | 21.2 | 
COc1cc([C@@H]2c3cc4c(cc3[C@@H](NC(=O)c3cc(-c5ccccc5)on3)[C@H]3COC(=O)[C@H]23)OCO4)cc(OC)c1OC | 19.5 | 17.5 | 16.3 | 13.6 | 5.9 | 
COc1cc([C@@H]2c3cc4c(cc3[C@@H](NC(=O)c3cc(-c5ccc(F)cc5)on3)[C@H]3COC(=O)[C@H]23)OCO4)cc(OC)c1OC | 19.9 | 15.6 | 23.5 | 20.6 | 16.6 | 
COc1cc([C@@H]2c3cc4c(cc3[C@@H](O[C@@H]3O[C@@H]5CO[C@@H](C)O[C@H]5[C@H](O)[C@H]3O)[C@H]3COC(=O)[C@H]23)OCO4)cc(OC)c1O [ETOPOSIDE] |  |  | 1.39 | 2.8 | 1.52 | Activity (A549 [6]): Active; Activity (A549 [7]): Active; Activity (A549 [2]): 62.32%; Activity (A549 [8]): 8.3%; Activity (A549 [9]): 31.49%; Activity (A549 [10]): 57.86%; Activity (A549 [11]): 2.42%; Activity (A549 [3]): 32.33%; Activity (A549 [12]): Active; Activity (A549 [13]): Active; fold change (FC) (A549 [14]): 6; Activity (A549 [4]): 1.25%; Activity (A549 [15]): Active; Activity (A549 [5]): 4.1%
COc1cc([C@@H]2c3cc4c(cc3[C@@H](NC(=O)c3cc(-c5ccc(C)cc5)[nH]n3)[C@H]3COC(=O)[C@H]23)OCO4)cc(OC)c1OC | 26.5 | 25.8 | 16.6 | 22.3 | 16.9 | 
COc1cc([C@@H]2c3cc4c(cc3[C@@H](NC(=O)c3cc(-c5ccc(C)cc5)on3)[C@H]3COC(=O)[C@H]23)OCO4)cc(OC)c1OC | 27.9 | 28.5 | 20.3 | 24.7 | 5.26 | 
COc1cc([C@@H]2c3cc4c(cc3[C@@H](NC(=O)c3cc(-c5ccccc5)[nH]n3)[C@H]3COC(=O)[C@H]23)OCO4)cc(OC)c1OC | 26.5 | 30.2 | 16.3 | 28.9 | 7.5 | 
